OX1R antag-1: OX1R (human) antagonism; O43613; OX1R-expressing cells, FRET antagonist read-out; inhibition, % at 6.6 µM; hit rate 1.8% among 330,000; AID 485270; in the data active = inhibition mostly above about 38%, no sharp cut-off; inactive = mostly below about 40%;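 also: 0% = agonist challenge alone and 100% = reference antagonist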
TAAR1 antagonist: antagonists of human TAAR1 | CHO RD-HGA16 TAAR1, Fluo-8 calcium fluorescence, antagonist | inhibition, % at 3 µM | hit rate 1.5% among 360,000;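 active = inhibition above a per-plate cutoff, the mean inhibition of test compounds on that plate plus 3 SD, cut at about 49% in these data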;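 also: 0% = DMSO plus EC80 beta-PEA response and 100% = DMSO alone without agonist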
Target sequence (Q96RJ0 whole entry, looked up): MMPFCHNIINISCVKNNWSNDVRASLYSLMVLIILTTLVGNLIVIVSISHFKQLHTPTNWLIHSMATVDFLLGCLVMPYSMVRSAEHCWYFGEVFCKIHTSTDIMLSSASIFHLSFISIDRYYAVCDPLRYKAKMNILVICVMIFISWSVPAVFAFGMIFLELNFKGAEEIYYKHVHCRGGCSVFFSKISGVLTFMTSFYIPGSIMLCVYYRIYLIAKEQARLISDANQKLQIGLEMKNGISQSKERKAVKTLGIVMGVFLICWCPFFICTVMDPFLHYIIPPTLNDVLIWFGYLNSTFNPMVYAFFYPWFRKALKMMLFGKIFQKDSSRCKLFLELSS
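Assay system: CHO-derived RD-HGA16 cells stably expressing human TAAR1 plus Gα16. Timing: 140 s kinetic read after compound, 140 s after agonist. Technique: kinetic Fluo-8 calcium fluorescence measurement. Measure: % inhibition of agonist calcium response.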
TAAR1 ag: human TAAR1 agonism; hit rate 0.99% among 360,000; Q96RJ0; CHO RD-HGA16 TAAR1, Fluo-8 calcium fluorescence; vehicle wells 0%, saturating PEA agonist 100%; activation, % at 3 µM;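 active = activation above the mean activation of all test compounds in the run plus 3 SD, cut at about 38% in these data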
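System: CHO RD-HGA16 cells carrying human TAAR1 plus Gα16; Incubation: 17-24 h seeding, 75 min 37 °C dye, 30 min RT; Measured by: Fluo-8 fluorescence, 5 s baseline then 140 s kinetic read; Control set: DMSO and PEA EC100; Replication: single well for each compound.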
OX1R antag-2: human HCRTR1 antagonism. CHO/OX1R cells, Fluo-8 calcium fluorescence, orexin A. inhibition, % at 5 µM. hit rate 0.43% among 330,000. AID 434989;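 active = inhibition above its plate's threshold, mean inhibition of all tested compounds on the plate plus 3 SD, cut at about 37% in these data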;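 also: 0% = orexin A challenge wells and 100% = SB-334867-A antagonist wells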
CHO parental Ca: counter-screen: ATP calcium response change in parental CHO cells | hit rate 0.63% among 330,000 | inhibition, % at 5.6 µM | parental CHO-K1, ATP-induced calcium, Fluo-8 fluorescence | AID 463079;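 active = inhibition above that plate's mean sample inhibition plus 3 SD, cut at about 26% in these data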;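 also: 0% = ATP-challenged DMSO wells and 100% = DMSO wells without ATP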
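Material – parental CHO cells · Reagent – ATP stimulus · Compound – single nominal dose of 5.6 µM per compound · Detection – Fluo-8 fluorescence · Read-out basis – percent inhibition of calcium signal · Controls – ATP-challenged DMSO wells low, unchallenged DMSO wells high · Repeats – no replicates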
NTR1 agonist: NTR1 (human) agonism; NTR1-U2OS beta-arrestin-GFP spot imaging, agonist mode; activation, % at 20 µM; hit rate 0.17% among 330,000; AID 493036;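 active = activation at or above 40% of the spot to cytoplasm intensity ratio, with at least 20 cells analyzed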;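 also: 0% = DMSO without peptide and 100% = 100 nM NTR1 peptide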
Numbers without * were called inactive; . = not tested or not shown. In the library only some 4% were active in any assay of this set; here they are far more common.

SMILES	OX1R antag-1	TAAR1 antagonist	TAAR1 ag	OX1R antag-2	CHO parental Ca	NTR1 agonist
CC(C)[C@H]1COC(NC2=N[C@@H](C(C)C)CO2)=N1	22	7	7	-22	-12	-2
COc1cccc(CN2CCN(C(=O)c3cc(-c4ccccn4)nc4ccc(Cl)cc34)CC2)c1	18	31	6	-22	-12	6
COCCC(=O)Nc1c(-c2ccccc2)c2cc(Br)ccc2[nH]c1=O	10	-7	2	-26	-10	-1
CCOC(=O)c1c(C)[nH]c(C)c1C(=O)COC(=O)/C=C/c1ccccc1[N+](=O)[O-]	35*	33	5	27	-18	5
Cc1cc(=O)n(C)c(=O)n1CCCCCCOc1ccc([N+](=O)[O-])cc1	6	.	.	-12	-4	-2
COc1ccc(CNC(=O)[C@H](Cc2ccccc2)NC(=O)CC[C@H]2O[C@@H](n3ccc(=O)[nH]c3=O)[C@H](O)[C@@H]2O)cc1	.	-35	4	.	.	.
COc1ccc(N2CCN(C(=O)c3ccc(CS(=O)(=O)c4ccc(OC)cc4)o3)CC2)cc1	9	4	1	-19	-20	3
CCC1(c2ccc(F)cc2)NC(=O)N(CC(=O)Nc2ccc(N3CCCCC3)cc2)C1=O (stereo not given)	-10	19	60*	-12	1	4
CCn1c(CCNC(=O)c2ccc(Cl)c(Cl)c2)nnc1SCCOc1ccc(OC)cc1	41*	-7	3	-7	-26	2
O=C(Cc1ccc(NC(=O)C2CCN(C(=O)C3CC3)CC2)cc1)Nc1cccc(C(=O)N2CCCC2)c1	.	4	-1	.	.	.
O=C(Nc1ccc2oc(-c3cccnc3)nc2c1)c1ccco1	32	19	5	-16	-15	-1
O=C(CSc1nc(=O)n2ccccc2n1)N1CCCc2ccccc21	4	3	-1	-22	-4	0
Cc1ccsc1-c1cc2nc(NCCCN(C)C)n(C)c(=O)c2s1	.	-13	1	.	.	.
CON(C)C(=O)CC(CNC(=O)OC(C)(C)C)c1ccc(Cl)cc1 (stereo not given)	13	11	9	-2	-9	-2
Cc1cccc(NC(=O)CCS(=O)(=O)c2cccc3nsnc23)c1C	63*	-4	5	-27	-24	-2
CC(Nc1c[nH]c(=O)[nH]c1=O)c1ccccc1 (stereo not given)	.	-8	4	.	.	1
CCOCCCNC(=O)/C(C#N)=C/c1cc(OC)c(O)c([N+](=O)[O-])c1	42*	-23	2	-9	12	0
NC(=O)c1ccc(NCc2ccco2)c([N+](=O)[O-])c1	128*	9	5	-1	-2	0
O=C(Nc1ccc(F)cc1F)C1CCN(c2ncnc3c2sc2cccc(F)c23)CC1	46*	17	7	-12	-5	3
COc1cccc(CNC(=O)[C@H]2CCCN2C(=O)[C@H]2CCCN2C(=O)c2ccc(C)cc2)c1	.	-32	7	.	.	.
COc1ccc2c(c1)Cc1sc(NC(=O)c3ccco3)nc1-2	65*	-14	5	-6	-18	3
Nc1c(Cl)ncnc1N/N=C/c1ccc2ccccc2n1	75*	3	4	35	34	.
CN(C(=O)COC(=O)c1cc([N+](=O)[O-])ccc1Cl)c1ccccc1	66*	-18	5	-12	-20	2
CN(C)c1ccc(C(C(=O)NCc2ccccc2)N(Cc2cccnc2)C(=O)c2snc(C(N)=O)c2N)cc1 (stereo not given)	.	56*	17	.	.	4
N#C/C(=C/c1ccc(Sc2nc3ccccc3[nH]2)o1)c1cccc(Br)c1	80*	40	7	19	29	4
NC(=O)N/N=C/c1ccc([N+](=O)[O-])o1	66*	-13	2	-3	4	1
COc1ccc(C=NNC(=S)NN=Cc2ccc(OC)c(OC)c2)cc1OC	.	-6	6	.	.	.
O=C(CNc1cccc(Br)c1)Nc1ccc(S(=O)(=O)N2CCCCC2)cc1	.	-9	10	.	.	.
CCN(CC(=O)NCc1ccc(Cl)cc1)C(=O)CCc1ccccc1	-6	-4	-1	-18	-25	2
